Experimental data as given in ChEMBL document CHEMBL1955718, “Discovery of new orally effective analgesic and anti-inflammatory hybrid furoxanyl N-acylhydrazone derivatives” (Bioorg Med Chem, 2012).

What was measured:
Glycine max [1] = experiment: Inhibition of soybean lipoxygenase using arachidonic acid as substrate at 4 uM
Procedure, shortened: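 Soybean lipoxygenase-15 screening kit with arachidonic acid as substrate and H2O2 as lipoxygenating agent in 0.1 M Tris-HCl, pH 7.4. Values are % inhibition, means of duplicate determinations, Student t-test.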

HT-29 [2] = experiment: Pro-inflammatory activity in NFkappaB-GFP transfected human HT-29 cells at 25 to 400 uM after 24 hrs by propidium iodide staining-based flow cytometric analysis; type: ADME, cell-based; settings: ht-29, 24 h
Procedure, shortened: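 Reporter HT-29-NF-κB-hrGFP cells given compound alone, without TNF-α, for 18–24 h at 37 °C after the same 2 h pre-incubation. GFP-positive live (propidium iodide-excluding) cells counted by flow cytometry; IL-8 in supernatant measured by bead-based flow cytometry.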

HT-29 [3] = experiment: Inhibition of TNFalpha-induced NF-kappaB activation expressed in human HT-29 cells coexpressing hrGFP at 200 uM after 24 hrs by propidium iodide staining-based flow cytometric analysis relative to control; type: cell-based
Procedure, shortened: (§1)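 HT-29 cells stably expressing NF-κB-driven hrGFP given compound (DMSO <0.5%) for 2 h at the maximum non-cytotoxic concentration, then TNF-α at 3 ng/mL final for 18–24 h. Cells trypsinised and stained with propidium iodide; 5000 events gated on FSC/SSC. The %GFP-positive among PI-excluding live cells is normalised to TNF-α/DMSO control, ± SD.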

[4] = Cytotoxicity against mouse […] cells after 48 hrs by MTT assay; type: cell-based
Procedure, shortened: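 J774 macrophages in DMEM (4 mM L-glutamine, 10% heat-inactivated FBS) were seeded at 1 × 10^5 cells/well and grown for 48 h at 37 °C, 5% CO2. They were then exposed to compounds at 25–400 µM for 48 h. MTT (0.1 mg/mL final) was added for 3 h, formazan was dissolved in DMSO/glycine buffer pH 10.5, and absorbance was read at 560 nm to give an IC50.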

[5] = Cytotoxicity against human HT-29 cells expressing NF-kappaB-hrGFP assessed as highest non-cytotoxic dose for 100% cell survival after 24 hrs by MTT assay; type: cell-based; settings: read-out: Activity
Procedure, shortened: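 HT-29 cells stably carrying pNF-κB-hrGFP, seeded at 0.5 × 10^6/mL in DMEM with 10% FBS, grown 24 h at 37 °C, 5% CO2. Compounds added in DMSO (<0.5% v/v final) at 12.5–400 µM for 24 h. Viability by MTT reduction (2 h), formazan dissolved in DMSO/glycine buffer, read at 560 nm.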

Glycine max [6] = experiment: Inhibition of soybean lipoxygenase using arachidonic acid as substrate at 50 uM
Procedure, shortened: (§2)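 Soybean 15-lipoxygenase kit assay, arachidonic acid substrate, H2O2 as lipoxygenating agent in 0.1 M Tris-HCl pH 7.4. Single-point screen at 50 µM. IC50 found by varying concentration over 10–100 µM. Quercetin at 4 µM as positive control; duplicate means; Student t-test.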

HT-29 [7] = experiment: Inhibition of NF-kappaB activation expressed in human HT-29 cells assessed as inhibition of TNFalpha-stimulated IL8 release at 100 uM after 24 hrs by flow cytometric analysis relative to control; type: cell-based
Procedure, shortened: (§3)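 Reporter HT-29-NF-κB-hrGFP cells pretreated 2 h with compound (DMSO <0.5%) at the highest concentration with 100% survival, then stimulated with TNF-α (3 ng/mL final) for 18–24 h at 37 °C. IL-8 in clarified supernatant measured by flow cytometric bead assay (500 events). Expressed as % of TNF-α/DMSO control ± SD; thalidomide as reference.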

[8] = Solubility of the compound in soybean lipoxygenase assay buffer at pH 7.4 at >50 uM; type: physicochemical
HT-29 [9] = experiment: Inhibition of TNFalpha-induced NF-kappaB activation expressed in human HT-29 cells coexpressing hrGFP at 100 uM after 24 hrs by propidium iodide staining-based flow cytometric analysis relative to control; type: cell-based; procedure, shortened: as §1
[10] = Inhibition of soybean lipoxygenase using arachidonic acid as substrate; parameters: species or system Glycine max; procedure, shortened: as §2
HT-29 [11] = experiment: Inhibition of TNFalpha-induced NF-kappaB activation expressed in human HT-29 cells coexpressing hrGFP at 400 uM after 24 hrs by propidium iodide staining-based flow cytometric analysis relative to control; type: cell-based; procedure, shortened: as §1
[12] = Induction of NO release in 0.1 M Tris-HCl and 0.1 mM DTPA at pH 8.3 measured for 20 mins in presence of cysteine; type: physicochemical; settings: buffer, pH 8.3, 20 min
Procedure, shortened: (§4)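 Electrochemical NO detection with an ISO-NOP sensor. Compounds in DMSO added to 0.1 M Tris-HCl, 0.1 mM DTPA at pH 7.4 or 8.3. Cysteine (300 or 100 µM) added and NO recorded for 20 min at 25 or 37 °C; compound:Cys ratio 1:1 at 25 °C, with 3:1 and 37 °C runs also made.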

Mus musculus = experiment: Analgesic activity in albino mouse assessed as inhibition of acetic acid-induced abdominal constriction at 100 umol/kg, po administered 1 hr before acetic acid challenge measured after 60 mins relative to control; type: functional; settings: Abdomen
Procedure, shortened: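 Albino mice of both sexes (18–23 g) were dosed orally as a suspension in 5% arabic gum in saline, with vehicle controls. After 1 h they received 0.6% acetic acid ip (0.1 mL/10 g). Constrictions were counted for 20 min starting 10 min after injection. Data are % inhibition vs vehicle, mean ± SEM, Student t-test.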

HT-29 [13] = experiment: Inhibition of NF-kappaB activation expressed in human HT-29 cells assessed as inhibition of TNFalpha-stimulated IL8 release at 400 uM after 24 hrs by flow cytometric analysis relative to control; type: cell-based; procedure, shortened: as §3
Rattus norvegicus = experiment: Antiinflammatory activity in albino rat assessed as inhibition of carrageenan-induced paw edema at 100 umol/kg, po administered 1 hr before carrageenan challenge measured after 3 hrs by plethysmometric analysis relative to control; type: functional
Procedure, shortened: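 Albino rats of both sexes (150–200 g) were dosed orally as a suspension in 1% Tween 80 in saline, with vehicle controls. After 1 h, 0.1 mL 1% carrageenan or saline was injected subplantar. Paw volume was read by glass plethysmometer at 3 h. Edema = carrageenan-paw minus saline-paw volume; % inhibition vs vehicle; Student t-test.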

Salmonella typhimurium [14] = experiment: Induction of mutagenesis in Salmonella Typhimurium TA98 assessed as number of revertants at 3.1 to 250 ug/plate in presence of mouse liver S9 fraction; type: toxicity, organism-based; settings: salmonella enterica subsp. enterica serovar typhimurium
Procedure, shortened: (§5)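 S. typhimurium TA98, plate incorporation on minimal glucose (Vogel-Bonner) agar. Compounds were in DMSO, dosed in triplicate with a top non-toxic dose of 250 or 350 µg/plate. Runs were without S9 (positive control 4-nitro-o-phenylenediamine, 20 µg/plate) or with 500 µL Aroclor-induced mouse liver S9 (positive control 2-aminofluorene, 10 µg/plate), plus a DMSO control. Revertants were counted manually; mutagenic means ≥2-fold spontaneous revertants at two consecutive doses.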

[15] = Induction of NO release in 0.1 M Tris-HCl and 0.1 mM DTPA at pH 7.4 measured for 20 mins in presence of cysteine; type: physicochemical; settings: buffer, pH 7.4, 20 min; procedure, shortened: as §4
Salmonella typhimurium [16] = experiment: Induction of mutagenesis in Salmonella Typhimurium TA98 assessed as number of revertants at 3.1 to 250 ug/plate in absence of mouse liver S9 fraction; type: toxicity, organism-based; settings: salmonella enterica subsp. enterica serovar typhimurium; procedure, shortened: as §5
HT-29 [17] = experiment: Inhibition of NF-kappaB activation expressed in human HT-29 cells assessed as inhibition of TNFalpha-stimulated IL8 release at 200 uM after 24 hrs by flow cytometric analysis relative to control; type: cell-based; procedure, shortened: as §3

Structure (SMILES): O=c1c(O)c(-c2ccc(O)c(O)c2)oc2cc(O)cc(O)c12
- inhibition (Glycine max [1]): 35%

Structure (SMILES): Cc1[nH]cnc1C(=O)N/N=C/c1c(-c2ccccc2)no[n+]1[O-]
- Activity (HT-29 [2]): Non-toxic
- inhibition (HT-29 [3]): 103%
- IC50 [4]: > 400 µM
- MNTC at 24 h [5]: 200 µM

Structure (SMILES): Cc1c(/C=N/NC(=O)c2cccnc2)no[n+]1[O-] (mixture of isomers)
- inhibition (Glycine max [6]): 22%
- inhibition (HT-29 [7]): 105%
- solubility [8]: Insoluble
- Activity (HT-29 [2]): Non-toxic
- IC50 [4]: > 400 µM
- NF-kappaB activity (% of TNF-alpha control) (HT-29 [9]): 112%
- MNTC at 24 h [5]: 100 µM

Structure (SMILES): Cc1c(C(=O)N/N=C/c2ccccc2O)no[n+]1[O-]
- inhibition (Glycine max [6]): 37%
- solubility [8]: Insoluble
- Activity (HT-29 [2]): Non-toxic
- IC50 [4]: 246 µM
- NF-kappaB activity (% of TNF-alpha control) (HT-29 [9]): 55%
- MNTC at 24 h [5]: 100 µM

Structure (SMILES): Cc1c(C(=O)N/N=C/c2ccc(C(=O)O)cc2)no[n+]1[O-]
- inhibition (Glycine max [6]): 74%
- IC50 [10]: 35 µM
- NF-kappaB activity (GFP-positive cells), % of TNF-alpha control (HT-29 [11]): 125%
- Activity [12]: 0.19 nM/min
- Activity (HT-29 [2]): Non-toxic
- inhibition in vivo at 100 µmol/kg (Mus musculus): 0%
- inhibition (HT-29 [13]): 53%
- IC50 [4]: > 400 µM
- inhibition in vivo at 100 µmol/kg (Rattus norvegicus): 16%
- Activity (Salmonella typhimurium [14]): Non-toxic
- Activity [15]: 1.04 nM/min
- Activity (Salmonella typhimurium [16]): Non-toxic
- MNTC at 24 h [5]: 400 µM

Structure (SMILES): O=C1CCC(N2C(=O)c3ccccc3C2=O)C(=O)N1 (stereo not given) [THALIDOMIDE]
- inhibition (HT-29 [7]): 63%
- NF-kappaB activity (GFP-positive cells), % of TNF-alpha control (HT-29 [11]): 116%
- Activity (HT-29 [2]): Non-toxic
- inhibition (HT-29 [13]): 57%
- inhibition (HT-29 [3]): 114%
- IC50 [4]: > 400 µM
- inhibition (HT-29 [17]): 77%
- NF-kappaB activity (% of TNF-alpha control) (HT-29 [9]): 126%
- MNTC at 24 h [5]: 100 µM
